What was measured:
Assay type in all cases: functional
[1] = tested on: ACHN; test: Antiproliferative activity against human ACHN cells after 48 hrs by sulforhodamine B assay
Procedure, shortened: (§1)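 Cells grown in RPMI 1640 with 5% FBS and 2 mM L-glutamine, plated at 5000–40,000 cells/well and preincubated 24 h at 37 °C, 5% CO2. Five drug concentrations (10-fold or ½-log dilutions from DMSO stocks) applied for 48 h. TCA-fixed (final 10% adherent, 16% suspension), SRB-stained, A515 read. Growth versus time-zero and control wells gave GI50, TGI, LC50.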

[2] = tested on: UACC-62; test: Antiproliferative activity against human UACC62 cells after 48 hrs by sulforhodamine B assay; conditions: UACC-62, 48 h
Procedure, shortened: (§2)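 Cells in RPMI 1640 with 5% FBS and 2 mM L-glutamine were seeded at 5000–40,000/well according to doubling time and preincubated 24 h at 37 °C in 5% CO2. Time-zero plates were TCA-fixed when drug was added. Five 10-fold or ½-log dilutions from DMSO stocks were added for 48 h. After SRB staining, A515 was read and GI50 derived from [(Ti−Tz)/(C−Tz)]×100 = 50.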

[3] = tested on: 786-0; test: Antiproliferative activity against human 786-0 cells after 48 hrs by sulforhodamine B assay; conditions: 786-0, 48 h; procedure, shortened: as §1
[4] = tested on: LOX IMVI; test: Antiproliferative activity against human LOXIMVI cells after 48 hrs by sulforhodamine B assay; procedure, shortened: as §1
[5] = Antiproliferative activity against human EKVX cells after 48 hrs by sulforhodamine B assay; procedure, shortened: as §1
[6] = tested on: HCT-116; test: Antiproliferative activity against human HCT116 cells after 48 hrs by sulforhodamine B assay; conditions: HCT-116, 48 h; procedure, shortened: as §1
[7] = Antiproliferative activity against human HCC2998 cells after 48 hrs by sulforhodamine B assay; conditions: HCC 2998, 48 h; procedure, shortened: as §1
[8] = tested on: HOP-92; test: Antiproliferative activity against human HOP92 cells after 48 hrs by sulforhodamine B assay; conditions: HOP-92, 48 h; procedure, shortened: as §1
[9] = tested on: HT-29; test: Antiproliferative activity against human HT-29 cells after 48 hrs by sulforhodamine B assay; conditions: HT-29, 48 h; procedure, shortened: as §1
[10] = tested on: PC-3; test: Antiproliferative activity against human PC3 cells after 48 hrs by sulforhodamine B assay; conditions: PC-3, 48 h; procedure, shortened: as §1
[11] = tested on: MDA-MB-468; test: Antiproliferative activity against human MDA-MB-468 cells after 48 hrs by sulforhodamine B assay; conditions: MDA-MB-468, 48 h; procedure, shortened: as §1
[12] = tested on: SR; test: Antiproliferative activity against human SR cells after 48 hrs by sulforhodamine B assay; procedure, shortened: as §2
[13] = tested on: SNB-19; test: Antiproliferative activity against human SNB19 cells after 48 hrs by sulforhodamine B assay; conditions: SNB-19, 48 h; procedure, shortened: as §1
[14] = tested on: SK-MEL-28; test: Antiproliferative activity against human SK-MEL-28 cells after 48 hrs by sulforhodamine B assay; conditions: SK-MEL-28, 48 h; procedure, shortened: as §1
[15] = tested on: OVCAR-5; test: Antiproliferative activity against human OVCAR5 cells after 48 hrs by sulforhodamine B assay; conditions: OVCAR-5, 48 h; procedure, shortened: as §1
[16] = tested on: DU-145; test: Antiproliferative activity against human DU145 cells after 48 hrs by sulforhodamine B assay; conditions: DU-145, 48 h; procedure, shortened: as §1
[17] = tested on: MCF7; test: Antiproliferative activity against human MCF7 cells after 48 hrs by sulforhodamine B assay; conditions: MCF7, 48 h; procedure, shortened: as §1
[18] = Antiproliferative activity against human Hs 578T cells after 48 hrs by sulforhodamine B assay; procedure, shortened: as §1
[19] = tested on: HL-60; test: Antiproliferative activity against human HL60 (TB) cells after 48 hrs by sulforhodamine B assay; conditions: HL-60, 48 h
Procedure, shortened: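 NCI 60-cell panel protocol: cells in RPMI 1640 with 5% FBS and 2 mM L-glutamine, plated 24 h at 37 °C/5% CO2 before dosing. Compounds dissolved in DMSO and tested at five concentrations (10-fold or ½ log serial dilutions) for 48 h. Suspension cells fixed with 80% TCA (final 16%), SRB stained, absorbance at 515 nm. GI50 derived from time-zero-corrected growth.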

[20] = tested on: CCRF-CEM; test: Antiproliferative activity against human CCRF-CEM cells after 48 hrs by sulforhodamine B assay; procedure, shortened: as §1
[21] = tested on: U-251; test: Antiproliferative activity against human U251 cells after 48 hrs by sulforhodamine B assay; conditions: U-251, 48 h; procedure, shortened: as §2
[22] = tested on: NCI-H322M; test: Antiproliferative activity against human NCI-H322M cells after 48 hrs by sulforhodamine B assay; procedure, shortened: as §1
[23] = tested on: SF-539; test: Antiproliferative activity against human SF539 cells after 48 hrs by sulforhodamine B assay; conditions: SF-539, 48 h; procedure, shortened: as §1
[24] = tested on: HCT-15; test: Antiproliferative activity against human HCT15 cells after 48 hrs by sulforhodamine B assay; conditions: HCT-15, 48 h; procedure, shortened: as §1
[25] = tested on: MDA-MB-435; test: Antiproliferative activity against human MDA-MB-435 cells after 48 hrs by sulforhodamine B assay; conditions: MDA-MB-435, 48 h; procedure, shortened: as §1
[26] = tested on: T47D; test: Antiproliferative activity against human T47D cells after 48 hrs by sulforhodamine B assay; procedure, shortened: as §2
[27] = tested on: RPMI-8226; test: Antiproliferative activity against human RPMI8226 cells after 48 hrs by sulforhodamine B assay; conditions: RPMI-8226, 48 h; procedure, shortened: as §1
[28] = tested on: OVCAR-4; test: Antiproliferative activity against human OVCAR4 cells after 48 hrs by sulforhodamine B assay; conditions: OVCAR-4, 48 h; procedure, shortened: as §1
[29] = read-out: pLC50 (the source's name) (converted)

**Q.** For CN1CCN(CCCn2c(=O)c3sc4ncccc4c3n3nnc(-c4ccccc4)c23)CC1, which GI50 [1] is on record?
**A.** 8.13 µM

**Q.** And the LC50 (50% lethal concentration) [1]?
**A.** 27.5 µM

**Q.** And the TGI ([1]; read-out: pTGI (converted))?
**A.** 15.1 µM

**Q.** What about the GI50 [2] of the same compound?
**A.** 8.91 µM

**Q.** What about the LC50 (concentration killing 50% of cells) [2] of the same compound?
**A.** 29.5 µM

**Q.** And the TGI ([2]; read-out: pTGI (converted))?
**A.** 16.2 µM

**Q.** What about the GI50 [3] of the same compound?
**A.** 7.41 µM

**Q.** And the CC50 [3, 29]?
**A.** 28.8 µM

**Q.** What about the TGI ([3]; read-out: pTGI (converted)) of the same compound?
**A.** 14.5 µM

**Q.** What about the GI50 [4] of the same compound?
**A.** 5.37 µM

**Q.** And the CC50 [4, 29]?
**A.** 25.1 µM

**Q.** And the TGI ([4]; read-out: pTGI (converted))?
**A.** 11.5 µM

**Q.** What about the GI50 [5] of the same compound?
**A.** 6.46 µM

**Q.** And the LC50 [5]?
**A.** 27.5 µM

**Q.** What about the TGI ([5]; read-out: pTGI (converted)) of the same compound?
**A.** 13.2 µM

**Q.** What about the GI50 [6] of the same compound?
**A.** 5.25 µM

**Q.** What about the LC50 [6] of the same compound?
**A.** 26.3 µM

**Q.** And the TGI ([6]; read-out: pTGI (converted))?
**A.** 11.7 µM

**Q.** What about the GI50 [7] of the same compound?
**A.** 6.76 µM

**Q.** And the LC50 [7]?
**A.** 26.3 µM

**Q.** And the TGI ([7]; read-out: pTGI (converted))?
**A.** 13.5 µM

**Q.** And the GI50 [8]?
**A.** 5.75 µM

**Q.** And the CC50 [8, 29]?
**A.** 28.8 µM

**Q.** And the TGI ([8]; read-out: pTGI (converted))?
**A.** 12.9 µM

**Q.** And the GI50 [9]?
**A.** 2.88 µM

**Q.** What about the LC50 [9] of the same compound?
**A.** 23.4 µM

**Q.** What about the TGI ([9]; read-out: pTGI (converted)) of the same compound?
**A.** 9.55 µM

**Q.** What about the GI50 [10] of the same compound?
**A.** 6.31 µM

**Q.** And the LC50 [10]?
**A.** 28.8 µM

**Q.** And the TGI ([10]; read-out: pTGI (converted))?
**A.** 13.5 µM

**Q.** And the GI50 [11]?
**A.** 6.92 µM

**Q.** What about the LC50 [11] of the same compound?
**A.** 28.2 µM

**Q.** And the TGI ([11]; read-out: pTGI (converted))?
**A.** 13.8 µM

**Q.** What about the GI50 [12] of the same compound?
**A.** 1.1 µM

**Q.** And the LC50 (50% lethal concentration) [12]?
**A.** 12 µM

**Q.** And the TGI ([12]; read-out: pTGI (converted))?
**A.** 2.57 µM

**Q.** What about the GI50 [13] of the same compound?
**A.** 8.32 µM

**Q.** What about the LC50 [13] of the same compound?
**A.** 29.5 µM

**Q.** And the TGI ([13]; read-out: pTGI (converted))?
**A.** 15.8 µM

**Q.** What about the GI50 [14] of the same compound?
**A.** 8.71 µM

**Q.** And the LC50 [14]?
**A.** 28.2 µM

**Q.** What about the TGI ([14]; read-out: pTGI (converted)) of the same compound?
**A.** 15.8 µM

**Q.** What about the GI50 [15] of the same compound?
**A.** 8.91 µM

**Q.** And the LC50 [15]?
**A.** 32.4 µM

**Q.** What about the TGI ([15]; read-out: pTGI (converted)) of the same compound?
**A.** 17 µM

**Q.** What about the GI50 [16] of the same compound?
**A.** 5.89 µM

**Q.** What about the LC50 [16] of the same compound?
**A.** 25.1 µM

**Q.** And the TGI ([16]; read-out: pTGI (converted))?
**A.** 12.3 µM

**Q.** And the GI50 [17]?
**A.** 7.76 µM

**Q.** What about the LC50 [17] of the same compound?
**A.** 29.5 µM

**Q.** And the TGI ([17]; read-out: pTGI (converted))?
**A.** 15.1 µM

**Q.** What about the GI50 [18] of the same compound?
**A.** 6.46 µM

**Q.** What about the LC50 [18] of the same compound?
**A.** 39.8 µM

**Q.** What about the TGI ([18]; read-out: pTGI (converted)) of the same compound?
**A.** 16.2 µM

**Q.** What about the GI50 [19] of the same compound?
**A.** 0.794 µM

**Q.** What about the CC50 [19, 29] of the same compound?
**A.** 3.8 µM

**Q.** What about the TGI ([19]; read-out: pTGI (converted)) of the same compound?
**A.** 1.74 µM

**Q.** What about the GI50 [20] of the same compound?
**A.** 1.55 µM

**Q.** What about the LC50 [20] of the same compound?
**A.** 24.5 µM

**Q.** What about the TGI ([20]; read-out: pTGI (converted)) of the same compound?
**A.** 5.25 µM

**Q.** And the GI50 [21]?
**A.** 5.25 µM

**Q.** And the LC50 [21]?
**A.** 24 µM

**Q.** What about the TGI ([21]; read-out: pTGI (converted)) of the same compound?
**A.** 11.2 µM

**Q.** What about the GI50 [22] of the same compound?
**A.** 6.17 µM

**Q.** What about the LC50 [22] of the same compound?
**A.** 26.9 µM

**Q.** And the TGI ([22]; read-out: pTGI (converted))?
**A.** 12.9 µM

**Q.** And the GI50 [23]?
**A.** 5.75 µM

**Q.** What about the LC50 [23] of the same compound?
**A.** 30.9 µM

**Q.** And the TGI ([23]; read-out: pTGI (converted))?
**A.** 13.5 µM

**Q.** What about the GI50 [24] of the same compound?
**A.** 6.17 µM

**Q.** And the LC50 [24]?
**A.** 28.2 µM

**Q.** And the TGI ([24]; read-out: pTGI (converted))?
**A.** 13.2 µM

**Q.** What about the GI50 [25] of the same compound?
**A.** 1.17 µM

**Q.** And the LC50 [25]?
**A.** 13.2 µM

**Q.** And the TGI ([25]; read-out: pTGI (converted))?
**A.** 3.02 µM

**Q.** And the GI50 [26]?
**A.** 7.94 µM

**Q.** And the LC50 [26]?
**A.** 31.6 µM

**Q.** And the TGI ([26]; read-out: pTGI (converted))?
**A.** 15.8 µM

**Q.** What about the GI50 [27] of the same compound?
**A.** 6.17 µM

**Q.** And the CC50 [27, 29]?
**A.** 40.7 µM

**Q.** What about the TGI ([27]; read-out: pTGI (converted)) of the same compound?
**A.** 15.8 µM

**Q.** And the GI50 [28]?
**A.** 7.24 µM

**Q.** And the LC50 (concentration killing 50% of cells) [28]?
**A.** 26.9 µM

**Q.** And the TGI ([28]; read-out: pTGI (converted))?
**A.** 14.1 µM

Source: ChEMBL document CHEMBL2346608, “New annelated thieno[2,3-e][1,2,3]triazolo[1,5-a]pyrimidines, with potent anticancer activity, designed through VLAK protocol” (2013)
